# Reference: ChEMBL document CHEMBL1141420, “Towards a new generation of potential antipsychotic agents combining D2 and 5-HT1A receptor activities” (J Med Chem, 2007)
# Active and inactive are the calls of the source. The rule behind the calls is not given here.
# Target: T1, 5-hydroxytryptamine receptor 1A (Rattus norvegicus, UniProt P19327)
# T1 sequence (P19327 whole entry): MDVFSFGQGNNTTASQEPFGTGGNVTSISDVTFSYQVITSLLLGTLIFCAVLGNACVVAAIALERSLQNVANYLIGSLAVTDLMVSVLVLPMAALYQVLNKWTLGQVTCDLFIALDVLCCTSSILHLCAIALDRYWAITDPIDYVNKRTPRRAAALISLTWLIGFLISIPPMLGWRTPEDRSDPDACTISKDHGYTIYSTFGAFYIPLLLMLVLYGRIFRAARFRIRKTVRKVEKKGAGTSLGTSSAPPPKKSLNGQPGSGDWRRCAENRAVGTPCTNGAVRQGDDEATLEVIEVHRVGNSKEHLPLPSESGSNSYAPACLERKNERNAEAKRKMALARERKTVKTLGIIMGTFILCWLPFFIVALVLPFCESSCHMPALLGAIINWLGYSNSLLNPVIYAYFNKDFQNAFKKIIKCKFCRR
# Assay: Displacement of [3H]OH-DPAT from rat cortex 5HT1A receptor
# Details: not given
row,Structure (SMILES),Ki [nM]
1,CC(C)Oc1ccccc1OCCNCc1cccc(-c2ccccc2)c1,26.3
2,Fc1ccc(-c2cncc(CN3CCN(c4cccc5c4OCCO5)CC3)c2)cc1 [ADOPRAZINE],2.29
3,CC(C)Oc1ccccc1OCCNCc1cccc(C2=CCCCCC2)c1,22.9
4,CC(C)Oc1ccccc1OCCNCc1cccc(C2CCCC2)c1,16.6
5,C1=C(c2cncc(CNCCOc3cccc4c3OC3(CC3)C4)c2)CCC1,3.63
6,CC(C)Oc1ccccc1OCCNCc1cccc(-c2ccco2)c1,67.6

# The remaining lines, values ahead:
row,Ki [nM],Structure (SMILES)
1,5.75,CC1(C)Cc2cccc(OCCNCc3cccc(C4=CCCC4)c3)c2O1
2,29.5,CC(C)Oc1ccccc1OCCNCc1cccc(C2=CCCC2)c1
3,42.7,CC1(C)COc2c(OCCNCc3cccc(C4=CCCC4)c3)cccc21
4,1.7,C1=C(c2cccc(CNCCOc3cccc4c3OCCO4)c2)CCC1
5,6.17,C1=C(c2cccc(CNCCOc3cccc4c3OC3(CC3)C4)c2)CCC1

# Target: 5-hydroxytryptamine receptor 2A (Rattus norvegicus, UniProt P14842)
# Assay: Displacement of [3H]ketanserin from rat cortex 5HT2A receptor
# Details: not given
# 5-hydroxytryptamine receptor 2A, sequence (P14842 whole entry): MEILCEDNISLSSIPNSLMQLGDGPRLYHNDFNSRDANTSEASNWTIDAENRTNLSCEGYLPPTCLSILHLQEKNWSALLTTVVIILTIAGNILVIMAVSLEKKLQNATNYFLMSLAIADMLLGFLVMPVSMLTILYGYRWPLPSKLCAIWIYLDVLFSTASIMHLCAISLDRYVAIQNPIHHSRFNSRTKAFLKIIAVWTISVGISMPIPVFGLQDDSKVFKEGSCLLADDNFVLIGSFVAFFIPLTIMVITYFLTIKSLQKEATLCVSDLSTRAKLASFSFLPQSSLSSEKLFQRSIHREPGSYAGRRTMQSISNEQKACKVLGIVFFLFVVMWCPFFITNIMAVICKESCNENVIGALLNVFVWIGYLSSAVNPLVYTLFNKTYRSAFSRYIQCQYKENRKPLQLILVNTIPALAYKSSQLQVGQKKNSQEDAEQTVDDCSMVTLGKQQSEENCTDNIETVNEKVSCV
row,Ki [nM],Structure (SMILES)
1,724,CC(C)Oc1ccccc1OCCNCc1cccc(-c2ccccc2)c1
2,724,Fc1ccc(-c2cncc(CN3CCN(c4cccc5c4OCCO5)CC3)c2)cc1 [ADOPRAZINE]
3,1050,CC(C)Oc1ccccc1OCCNCc1cccc(C2=CCCCCC2)c1
4,302,CC(C)Oc1ccccc1OCCNCc1cccc(C2CCCC2)c1
5,646,CC(C)Oc1ccccc1OCCNCc1cccc(C2=CCCC2)c1
6,372,CC(C)Oc1ccccc1OCCNCc1cccc(-c2ccco2)c1

# Target: D(2) dopamine receptor (Rattus norvegicus, UniProt P61169)
# Assay: Displacement of [3H]YM-09151-2 from rat striatum D2 receptor
# Details: not given
# D(2) dopamine receptor, sequence (P61169 whole entry): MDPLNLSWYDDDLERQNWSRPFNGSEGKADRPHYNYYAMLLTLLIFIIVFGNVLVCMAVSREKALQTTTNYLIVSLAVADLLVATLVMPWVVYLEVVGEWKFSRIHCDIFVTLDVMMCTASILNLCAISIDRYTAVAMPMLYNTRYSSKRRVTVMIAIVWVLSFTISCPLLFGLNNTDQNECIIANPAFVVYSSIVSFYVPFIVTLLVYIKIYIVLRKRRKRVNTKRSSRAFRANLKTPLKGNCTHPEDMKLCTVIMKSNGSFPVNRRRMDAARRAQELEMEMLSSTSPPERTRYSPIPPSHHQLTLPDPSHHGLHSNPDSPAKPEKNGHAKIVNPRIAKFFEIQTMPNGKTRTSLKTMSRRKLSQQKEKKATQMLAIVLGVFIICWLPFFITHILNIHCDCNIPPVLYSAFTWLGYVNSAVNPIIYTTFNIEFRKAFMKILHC
row,Structure (SMILES),Ki [nM]
1,CC(C)Oc1ccccc1OCCNCc1cccc(-c2ccccc2)c1,0.195
2,CC(C)Oc1ccccc1OCCNCc1cccc(C2=CCCCCC2)c1,3.09
3,CC(C)Oc1ccccc1OCCNCc1cccc(C2CCCC2)c1,0.562
4,C1=C(c2cncc(CNCCOc3cccc4c3OC3(CC3)C4)c2)CCC1,0.447
5,CC(C)Oc1ccccc1OCCNCc1cccc(-c2ccco2)c1,0.339

# Other lines, results leading:
row,Ki [nM],Structure (SMILES)
1,0.417,CC1(C)Cc2cccc(OCCNCc3cccc(C4=CCCC4)c3)c2O1
2,0.501,CC(C)Oc1ccccc1OCCNCc1cccc(C2=CCCC2)c1
3,0.813,CC1(C)COc2c(OCCNCc3cccc(C4=CCCC4)c3)cccc21
4,0.776,C1=C(c2cccc(CNCCOc3cccc4c3OCCO4)c2)CCC1
5,1.12,C1=C(c2cccc(CNCCOc3cccc4c3OC3(CC3)C4)c2)CCC1

# Target: T2, 5-hydroxytryptamine receptor 1A (Homo sapiens, UniProt P08908)
# T2 sequence (P08908 whole entry): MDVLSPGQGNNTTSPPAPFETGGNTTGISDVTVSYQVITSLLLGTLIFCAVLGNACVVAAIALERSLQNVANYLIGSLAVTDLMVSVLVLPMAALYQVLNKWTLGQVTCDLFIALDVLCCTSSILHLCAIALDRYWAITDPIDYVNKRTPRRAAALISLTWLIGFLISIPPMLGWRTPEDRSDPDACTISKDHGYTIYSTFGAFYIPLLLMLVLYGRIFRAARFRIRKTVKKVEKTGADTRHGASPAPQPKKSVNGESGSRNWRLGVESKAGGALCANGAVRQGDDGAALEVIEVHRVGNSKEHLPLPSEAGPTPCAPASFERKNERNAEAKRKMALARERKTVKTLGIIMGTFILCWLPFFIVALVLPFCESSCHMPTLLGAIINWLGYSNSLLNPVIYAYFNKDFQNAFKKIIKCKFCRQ
# Assay: Agonist activity at human 5HT1A receptor in HeLa cells assessed as stimulation of [35S]GTP-gamma-S binding
# Type: functional, cell-based
# Details: not given
# How it was run: (§1)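 Membranes from HeLa cells expressing human 5-HT1A, prepared by homogenisation and 40 000 g spins in Hepes/EDTA, incubated with compound 1 h at 30 °C. [35S]GTPγS added at 0.1 nM final, then 30 min at 30 °C. Filtration and scintillation counting. Six concentrations from 10^-10 to 10^-5 M, triplicate, three experiments.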
row,Structure (SMILES),EC50 [nM]
1,CC(C)Oc1ccccc1OCCNCc1cccc(-c2ccccc2)c1,1410
2,Fc1ccc(-c2cncc(CN3CCN(c4cccc5c4OCCO5)CC3)c2)cc1 [ADOPRAZINE],5.89
3,CC(C)Oc1ccccc1OCCNCc1cccc(C2=CCCCCC2)c1,1550
4,CC(C)Oc1ccccc1OCCNCc1cccc(C2CCCC2)c1,195
5,C1=C(c2cncc(CNCCOc3cccc4c3OC3(CC3)C4)c2)CCC1,2.63
6,CC(C)Oc1ccccc1OCCNCc1cccc(-c2ccco2)c1,> 10000

# More lines, now with the values ahead:
row,EC50 [nM],Structure (SMILES)
1,10,CC1(C)Cc2cccc(OCCNCc3cccc(C4=CCCC4)c3)c2O1
2,69.2,CC(C)Oc1ccccc1OCCNCc1cccc(C2=CCCC2)c1
3,112,CC1(C)COc2c(OCCNCc3cccc(C4=CCCC4)c3)cccc21
4,6.46,C1=C(c2cccc(CNCCOc3cccc4c3OCCO4)c2)CCC1
5,33.9,C1=C(c2cccc(CNCCOc3cccc4c3OC3(CC3)C4)c2)CCC1

# Target: T3, 5-hydroxytryptamine receptor 1A (Homo sapiens) (UniProt P08908)
# T3 sequence (whole entry): T2 sequence (P08908 whole entry)
# Assay: Agonist activity at human 5HT1A receptor in HeLa cells assessed as stimulation of [35S]GTPgammaS binding relative to serotonin
# Type: functional, cell-based
# Details: not given
# How it was run: as §1
row,Structure (SMILES),Emax [%]
1,CC(C)Oc1ccccc1OCCNCc1cccc(-c2ccccc2)c1,73.9
2,Fc1ccc(-c2cncc(CN3CCN(c4cccc5c4OCCO5)CC3)c2)cc1 [ADOPRAZINE],45.3
3,CC(C)Oc1ccccc1OCCNCc1cccc(C2=CCCCCC2)c1,86.5
4,CC(C)Oc1ccccc1OCCNCc1cccc(C2CCCC2)c1,71.2
5,C1=C(c2cncc(CNCCOc3cccc4c3OC3(CC3)C4)c2)CCC1,78.5

# Second part, the compound after the results:
row,Emax [%],Structure (SMILES)
1,85.6,CC1(C)Cc2cccc(OCCNCc3cccc(C4=CCCC4)c3)c2O1
2,54,CC(C)Oc1ccccc1OCCNCc1cccc(C2=CCCC2)c1
3,72.4,CC1(C)COc2c(OCCNCc3cccc(C4=CCCC4)c3)cccc21
4,68.9,C1=C(c2cccc(CNCCOc3cccc4c3OCCO4)c2)CCC1
5,93.8,C1=C(c2cccc(CNCCOc3cccc4c3OC3(CC3)C4)c2)CCC1

# System: Rattus norvegicus
# Assay: Normalizing effect on methylphenidate-induced behaviours in ip dosed rat after 30 min
# Type: functional
# Details: not given
# How it was run: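 Rats given methylphenidate 40 mg/kg i.p. plus compound i.p. (10 mL/kg; doses as free base), seven per dose. Over 10 min starting 30 min after injection, locomotion, rearing, sniffing, gnawing and licking scored in 10 s observations repeated 10 times. Normalization judged against saline and methylphenidate controls.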
row,Structure (SMILES),Activity
1,CC1(C)COc2c(OCCNCc3cccc(C4=CCCC4)c3)cccc21,Active
2,C1=C(c2cccc(CNCCOc3cccc4c3OCCO4)c2)CCC1,Active
3,C1=C(c2cncc(CNCCOc3cccc4c3OC3(CC3)C4)c2)CCC1,Active
4,C1=C(c2cccc(CNCCOc3cccc4c3OC3(CC3)C4)c2)CCC1,Active

# Same assay, conditions: 0.5 h
row,Structure (SMILES),ED50 [mg/kg]
1,Fc1ccc(-c2cncc(CN3CCN(c4cccc5c4OCCO5)CC3)c2)cc1 [ADOPRAZINE],1.4
2,CC1(C)Cc2cccc(OCCNCc3cccc(C4=CCCC4)c3)c2O1,1.1

# System: Rattus norvegicus
# Assay: Induction of catalepsy in ip dosed rat after 60 min by crossed-leg position test
# Type: functional
# Details: 1 h
# How it was run: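 Rats dosed i.p. (10 mL/kg; doses as free base), seven per dose. From 60 min, hind limbs crossed over the ipsilateral forelimbs and time held recorded, up to 30 s. Repeated at 3 and 6 min and the three trials averaged. Incidence taken as catalepsy lasting 30 s.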
row,Structure (SMILES),ED50 [mg/kg]
1,Fc1ccc(-c2cncc(CN3CCN(c4cccc5c4OCCO5)CC3)c2)cc1 [ADOPRAZINE],> 40
2,CC1(C)Cc2cccc(OCCNCc3cccc(C4=CCCC4)c3)c2O1,> 40

# System: Rattus norvegicus
# Assay: Induction of lower lip retraction in ip dosed rat after 15 min
# Type: functional
# Details: 0.25 h
# How it was run: (§2)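 Rats given compound i.p. (10 mL/kg; doses as free base), five per dose, observed individually for 10 min from 15 min post-injection. LLR scored present if uninterrupted for ≥3 s, in 10 cycles; response was ≥1 positive score. FBP scored present only if seen over the whole period.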
row,Structure (SMILES),ED50 [mg/kg]
1,Fc1ccc(-c2cncc(CN3CCN(c4cccc5c4OCCO5)CC3)c2)cc1 [ADOPRAZINE],0.32
2,CC1(C)Cc2cccc(OCCNCc3cccc(C4=CCCC4)c3)c2O1,8.3

# System: Rattus norvegicus
# Assay: Induction of flat body posture in ip dosed rat after 15 min
# Type: functional
# Details: 0.25 h
# How it was run: as §2
row,Structure (SMILES),ED50 [mg/kg]
1,Fc1ccc(-c2cncc(CN3CCN(c4cccc5c4OCCO5)CC3)c2)cc1 [ADOPRAZINE],1.7
2,CC1(C)Cc2cccc(OCCNCc3cccc(C4=CCCC4)c3)c2O1,32

# System: Rattus norvegicus
# Assay: Induction of forepaw treading in rat at 40 mg/kg, ip
# Type: functional, organism-based
# Parameters: dose 40 mg/kg
# Details: not given
row,Structure (SMILES),Activity
1,CC1(C)Cc2cccc(OCCNCc3cccc(C4=CCCC4)c3)c2O1,inactive

# System: Rattus norvegicus
# Assay: Ratio of ED50 for LLR induction to ED50 for normalization in ip dosed rat
# Type: functional
# Details: not given
row,Structure (SMILES),Ratio ED50
1,CC1(C)Cc2cccc(OCCNCc3cccc(C4=CCCC4)c3)c2O1,7.5

# System: Rattus norvegicus
# Assay: Ratio of ED50 for catalepsy induction to ED50 for normalization in ip dosed rat
# Type: functional
# Details: not given
row,Structure (SMILES),Ratio ED50
1,CC1(C)Cc2cccc(OCCNCc3cccc(C4=CCCC4)c3)c2O1,>36

# Target: D(2) dopamine receptor (Rattus norvegicus) (UniProt P61169)
# Details: not given
# D(2) dopamine receptor (Rattus norvegicus), sequence (P61169 whole entry): as the sequence (P61169 whole entry) above
row,pKb,Structure (SMILES)
1,7.81,Fc1ccc(-c2cncc(CN3CCN(c4cccc5c4OCCO5)CC3)c2)cc1 [ADOPRAZINE]
2,8.29,CC1(C)Cc2cccc(OCCNCc3cccc(C4=CCCC4)c3)c2O1
